ChEMBL document CHEMBL3414477, “Synthesis, biological investigation and molecular docking study of N-malonyl-1,2-dihydroisoquinoline derivatives as brain specific and shelf-stable MAO inhibitors” (Eur J Med Chem, 2015)
One block for each molecule: values may come before it.

Experiments:
[1] = Shelf-life stability of the compound in phosphate buffer at pH 7.4 assessed as half life by reverse-phase HPLC analysis; type: physicochemical
In short: (§1)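 1 mL of freshly prepared 2 × 10^-4 M methanolic solution (stock) was added to 5 mL of 0.2 M phosphate buffer, pH 5.8 or 7.4, at about 37 °C. Tubes were kept in the dark for 3 days and sampled at 5, 180, 1880 and 2440 min for reverse-phase HPLC. The rate constant came from linear regression of ln peak area against time, and t1/2 was derived from it.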

[2] = Chemical stability of the compound in 30% aqueous hydrogen peroxide assessed as half life by reverse-phase HPLC analysis; type: physicochemical
In short: (§2)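 Reagents were 10% methanolic silver nitrate or 30% aqueous hydrogen peroxide. The compound and its metabolites were measured by a validated reverse-phase HPLC method. Pseudo first order disappearance was fitted by linear regression of ln peak area against time, and t1/2 was derived from the rate constant.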

[3] = Stability of the compound in 80% mouse plasma assessed as half life by reverse-phase HPLC analysis; type: ADME, cell-free
In short: (§3)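 Heparinized mouse blood was spun at 4000 rpm for 20 min, and the plasma was diluted to 80% with 0.2 M phosphate buffer, pH 7.4, then prewarmed at 37 °C. Methanolic compound solution (2 × 10^-4 M stock) was added and the mix held at 37 °C. Samples were taken at 5–240 min, quenched in ice-cold methanol, frozen, centrifuged and run on HPLC. Rate came from ln peak area versus time (n = 5), and t1/2 was derived.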

[4] = Shelf-life stability of the compound in phosphate buffer at pH 7.4 assessed as apparent pseudo first order rate constant of disappearance by reverse-phase HPLC analysis; type: physicochemical; in short: as §1
[5] = Stability of the compound in 20% rabbit brain homogenate assessed as half life by reverse-phase HPLC analysis; type: ADME, tissue-based, Oryctolagus cuniculus
In short: (§4)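 Rabbit brains were homogenized in 4 volumes of ice-cold isotonic 0.2 M phosphate buffer, pH 7.4, giving a 20% homogenate that was equilibrated at 37 °C. Methanolic compound solution (2 × 10^-4 M stock) was added and the mix held at 37 °C. Samples were taken at 5, 60, 120, 180 and 240 min, quenched in ice-cold methanol, frozen, centrifuged and run on HPLC. The pseudo first order rate came from ln peak area versus time (n = 5), and t1/2 was derived.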

[6] = tested on: Brain; assay: Drug distribution in Sprague-Dawley rat brain measured per gram at 20 mg/kg, iv; type: ADME, organism-based; parameters: dose 20 mg/kg, route intravenous; details: in vivo
In short: (§5)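 Female Sprague Dawley rats (65–70 g, 3 per group) were anesthetized with urethane and given 20 mg/kg in DMSO (25 mg/mL) via the external jugular vein. At 5, 15, 30, 45, 60 and 75 min, eyeball blood was taken into acetonitrile. Brains were removed, washed, homogenized in water plus 5% DMSO/acetonitrile and centrifuged at 4000 rpm for 10 min. Supernatants were analysed by HPLC, with DMSO-injected controls.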

[7] = Chemical stability of the compound in 10% methanolic silver nitrate assessed as half life by reverse-phase HPLC analysis; type: physicochemical; in short: as §2
[8] = Chemical stability of the compound in 30% aqueous hydrogen peroxide assessed as apparent pseudo first order rate constant of disappearance by reverse-phase HPLC analysis; type: physicochemical; details: buffer; in short: as §2
[9] = Shelf-life stability of the compound in phosphate buffer at pH 5.8 assessed as apparent pseudo first order rate constant of disappearance by reverse-phase HPLC analysis; type: physicochemical; in short: as §1
[10] = tested on: Blood; assay: Drug metabolism in Sprague-Dawley rat blood assessed as 2-(isoquinolinium-2-yl)-3-oxo-3-(phenethylamino)propanoate measured during first 15 mins at 20 mg/kg, iv; type: ADME, organism-based; parameters: dose 20 mg/kg, route intravenous; details: in vivo, 0.25 h; in short: as §5
[11] = tested on: Brain; assay: Drug metabolism in Sprague-Dawley rat brain assessed as 2-(isoquinolin-2(1H)-yl)-3-oxo-3-(phenethylamino)propanoate at 20 mg/kg, iv; type: ADME, organism-based; parameters: dose 20 mg/kg, route intravenous; details: in vivo; in short: as §5
[12] = Shelf-life stability of the compound in phosphate buffer at pH 5.8 assessed as half life by reverse-phase HPLC analysis; type: physicochemical; in short: as §1
[13] = tested on: Brain; assay: Stability of the compound in 20% rabbit brain homogenate assessed as apparent pseudo first order rate constant of disappearance by reverse-phase HPLC analysis; type: ADME, tissue-based, Oryctolagus cuniculus; in short: as §4
[14] = tested on: Brain; assay: Drug metabolism in Sprague-Dawley rat brain assessed as 2-(isoquinolinium-2-yl)-3-oxo-3-(phenethylamino)propanoate at 20 mg/kg, iv; type: ADME, organism-based; parameters: dose 20 mg/kg, route intravenous; details: in vivo; in short: as §5
[15] = Chemical stability of the compound in 10% methanolic silver nitrate assessed as apparent pseudo first order rate constant of disappearance by reverse-phase HPLC analysis; type: physicochemical; in short: as §2
[16] = tested on: Plasma; assay: Stability of the compound in 80% mouse plasma assessed as apparent pseudo first order rate constant of disappearance by reverse-phase HPLC analysis; type: ADME, cell-free; in short: as §3
[17] = organism: Bos taurus; assay: Selectivity index, ratio of IC50 for bovine brain mitochondria MAO-B to IC50 for bovine brain mitochondria MAO-A
In short: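 Bovine brain mitochondria (6 mg/mL suspension) in 0.25 M phosphate buffer, pH 7.4, were used with 0.1 mM clorgyline or L-deprenyl to isolate MAO-A or MAO-B. Compounds at five concentrations in propylene glycol were preincubated for 20 min, then 2.5 mM kynuramine was added for 60 min at 37 °C. The reaction was stopped with perchloric acid, made alkaline with NaOH and read fluorimetrically in duplicate. IC50 was reported, and SI = MAO-B IC50 / MAO-A IC50.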

[18] = target: T1, Amine oxidase [flavin-containing] B (Bos taurus, UniProt P56560); assay: Inhibition of bovine brain mitochondria MAO-B by spectrofluorimetry
T1 sequence (P56560 whole entry): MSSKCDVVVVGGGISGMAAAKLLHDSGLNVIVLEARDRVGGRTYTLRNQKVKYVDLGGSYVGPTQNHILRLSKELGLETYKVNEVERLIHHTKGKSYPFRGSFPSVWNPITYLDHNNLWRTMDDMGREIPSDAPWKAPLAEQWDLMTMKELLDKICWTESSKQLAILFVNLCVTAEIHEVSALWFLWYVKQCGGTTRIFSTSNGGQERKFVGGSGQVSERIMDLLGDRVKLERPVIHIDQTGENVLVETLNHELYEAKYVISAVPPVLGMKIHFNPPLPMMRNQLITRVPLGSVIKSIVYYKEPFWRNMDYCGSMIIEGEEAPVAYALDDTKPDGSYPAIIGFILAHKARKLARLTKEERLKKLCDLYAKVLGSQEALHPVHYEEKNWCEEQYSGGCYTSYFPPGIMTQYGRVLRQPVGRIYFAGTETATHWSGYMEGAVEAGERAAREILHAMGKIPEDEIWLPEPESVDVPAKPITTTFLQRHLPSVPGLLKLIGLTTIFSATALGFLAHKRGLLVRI

[19] = target: T2, Amine oxidase [flavin-containing] A (Bos taurus, UniProt P21398); assay: Inhibition of bovine brain mitochondria MAO-A by spectrofluorimetry
T2 sequence (P21398 whole entry): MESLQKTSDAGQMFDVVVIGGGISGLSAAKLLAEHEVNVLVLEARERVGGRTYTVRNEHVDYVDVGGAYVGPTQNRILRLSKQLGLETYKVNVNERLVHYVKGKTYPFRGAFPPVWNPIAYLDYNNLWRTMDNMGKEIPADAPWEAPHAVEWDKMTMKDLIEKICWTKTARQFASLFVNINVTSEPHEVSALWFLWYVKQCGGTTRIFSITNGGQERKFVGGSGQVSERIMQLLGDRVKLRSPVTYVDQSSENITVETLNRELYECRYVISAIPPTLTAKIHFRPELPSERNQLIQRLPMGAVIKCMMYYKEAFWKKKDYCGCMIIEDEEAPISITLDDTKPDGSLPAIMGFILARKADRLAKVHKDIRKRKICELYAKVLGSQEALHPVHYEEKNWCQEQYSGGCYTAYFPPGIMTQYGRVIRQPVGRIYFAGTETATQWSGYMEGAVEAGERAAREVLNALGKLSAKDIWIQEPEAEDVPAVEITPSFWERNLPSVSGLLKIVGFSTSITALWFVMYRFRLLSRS

- half-life [1]: 10.1 h
- half-life [2]: 0.637 h
- half-life [3]: 1.7 h
- K [4]: 0.00114 min⁻¹
- half-life [5]: 3.02 h
- Drug uptake [6]: 145.1 µg/g
- half-life [7]: 0.532 h
- K [8]: 0.0181 min⁻¹
- K [9]: 0.000561 min⁻¹
- Drug metabolism [10]: metabolite_detected
- Drug metabolism [11]: metabolite_detected
- half-life [12]: 20.6 h
- K [13]: 3.82 ×10⁻³ /min
- Drug metabolism [14]: metabolite_detected
- K [15]: 0.0217 min⁻¹
- K [16]: 6.81 ×10⁻³ /min
SMILES: CCOC(=O)C(C(=O)NCCc1ccccc1)N1C=Cc2ccccc2C1 (stereo unspecified)

- Selectivity Index [17]: 1.89e+06
- IC50 [18]: 7400 µM
- IC50 [19]: 0.0039 µM
SMILES: N/N=C/c1ccc(Cl)cc1

- Selectivity Index [17]: 1.94e+06
- IC50 [18]: 7400 µM
- IC50 [19]: 0.0038 µM
SMILES: CCOC(=O)C(C(=O)N/N=C/c1ccc([N+](=O)[O-])cc1)[n+]1ccc2ccccc2c1 (stereo unspecified)

- Selectivity Index [17]: 5400
- IC50 [18]: 360 µM
- IC50 [19]: 0.066 µM
SMILES: CCOC(=O)C(C(=O)N/N=C/c1ccc(Cl)cc1)[n+]1ccc2ccccc2c1 (stereo unspecified)

- Selectivity Index [17]: 12400
- IC50 [18]: 77 µM
- IC50 [19]: 0.0062 µM
SMILES: CCOC(=O)C(C(=O)NCCc1ccccc1)[n+]1ccc2ccccc2c1 (stereo unspecified)

- Selectivity Index [17]: 9500
- IC50 [18]: 380 µM
- IC50 [19]: 0.049 µM
SMILES: N/N=C/c1ccc([N+](=O)[O-])cc1
